Changes are numbered by the printed parent chain. Names may count otherwise.

Data on three molecules can be found in PMC6424611 (Journal of molecular biology, 2019).

One experiment relates to PARD3B. Description: NanoBiT protein-protein interaction assay. As to conditions: PARD3B 1–913, serum-starved HEK293T, n=6, vs WT RSK1. Format: cell-based, human. The method, boiled down: (§1)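 Full-length RSK1 (N-terminal SmBiT) is paired with an N-terminal LgBiT fusion of the partner: ARHGEF12 isoform 2, GOPC isoform 2, PARD3B 1–913, or SYNJ2BP. Sensors are transiently co-expressed in HEK293T cells, which are serum-starved for 20 h from 4 h post-transfection and assayed with Nano-Glo at 24 h. Steady-state signal is referenced to the wild-type pair. For the EGF response (20 ng/ml, 60 min), signal is normalized to initial luminescence and to unstimulated furimazine decay. At least 6 replicates.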

For another experiment, the system named is ARHGEF12. Description: NanoBiT protein-protein interaction assay. It counts as cell-based, human. As to conditions: full-length proteins, serum-starved HEK293T, n=6, vs WT RSK1. The method, boiled down:
as §1

In another experiment the test system is SYNJ2BP. Description: NanoBiT protein-protein interaction assay. It counts as cell-based, human. As to conditions: full-length proteins, serum-starved HEK293T, n=6, vs WT RSK1. The essentials: as §1
Another experiment relates to MAGI1. Nature of the experiment: NanoBiT protein-protein interaction assay. As to conditions: full-length proteins, serum-starved HEK293T, n=6, vs WT RSK1. It counts as cell-based, human. The essentials:
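Full-length RSK1 (N-terminal SmBiT) is co-expressed with full-length MAGI1–LgBiT in HEK293T cells by FuGene HD transfection, then serum-starved for 20 h in CO2-independent medium. Cells are read with Nano-Glo 24 h post-transfection. Steady-state luminescence of mutant sensors is referenced to the wild-type pair. For the 20 ng/ml EGF response, signal is followed for 60 min and normalized to initial luminescence and to furimazine decay in unstimulated cells. At least 6 biological replicates.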

The test system of the next experiment is RhoA. Nature of the experiment: G-LISA RhoA activation assay. Format: cell-based. As to conditions: RSK1/2 knockout HEK293T, n=4; for serum-stimulated RhoA activity: serum-starved, 20% serum 5 min.
The test system of a further experiment is GOPC. Description: NanoBiT protein-protein interaction assay. As to conditions: full-length proteins, serum-starved HEK293T, n=6, vs WT RSK1. It counts as cell-based, human. The method, boiled down:
as §1

B1: WT: full-length wild type RSK1 (1–735) (protein)
chain: MPLAQLKEPWPLMELVPLDPENGQTSGEEAGLQPSKDEGVLKEISITHHVKAGSEKADPSHFELLKVLGQGSFGKVFLVRKVTRPDSGHLYAMKVLKKATLKVRDRVRTKMERDILADVNHPFVVKLHYAFQTEGKLYLILDFLRGGDLFTRLSKEVMFTEEDVKFYLAELALGLDHLHSLGIIYRDLKPENILLDEEGHIKLTDFGLSKEAIDHEKKAYSFCGTVEYMAPEVVNRQGHSHSADWWSYGVLMFEMLTGSLPFQGKDRKETMTLILKAKLGMPQFLSTEAQSLLRALFKRNPANRLGSGPDGAEEIKRHVFYSTIDWNKLYRREIKPPFKPAVAQPDDTFYFDTEFTSRTPKDSPGIPPSAGAHQLFRGFSFVATGLMEDDGKPRAPQAPLHSVVQQLHGKNLVFSDGYVVKETIGVGSYSECKRCVHKATNMEYAVKVIDKSKRDPSEEIEILLRYGQHPNIITLKDVYDDGKHVYLVTELMRGGELLDKILRQKFFSEREASFVLHTIGKTVEYLHSQGVVHRDLKPSNILYVDESGNPECLRICDFGFAKQLRAENGLLMTPCYTANFVAPEVLKRQGYDEGCDIWSLGILLYTMLAGYTPFANGPSDTPEEILTRIGSGKFTLSGGNWNTVSETAKDLVSKMLHVDPHQRLTAKQVLQHPWVTQKDKLPQSQLSHQDLQLVKGAMAATYSALNSSKPTPQLKPIESSILAQRRVRKLPSTTL
modifications: left off: SmBiT, N-terminal, kept
Regarding B1, the “steady-state luminescence of interaction sensor” value (“steady-state luminescence” below) with PARD3B, in the experiment on ARHGEF12, with SYNJ2BP, in the experiment on MAGI1 and with GOPC was “high luminescence signals” in each case. In addition, the “serum-stimulated RhoA activity” value in the experiment with RhoA is on record as “increased RhoA activity”. For the same molecule, the “basal RhoA activity” value in the experiment on RhoA (transfected) is “increased level of basal RhoA activity”.

B2: L714E: RSK1 mutant; eliminates the interaction between ERK and RSK (protein)
chain: B1 chain with L714E
modifications: left off: SmBiT, N-terminal, kept
Regarding B2, the “steady-state luminescence” value in the experiment with PARD3B and with SYNJ2BP was “decreased the luminescence outputs” in each case.

B3: ΔC1: RSK1 with the last C-terminal residue truncated (1–734), no functional PBM (protein)
chain: MPLAQLKEPWPLMELVPLDPENGQTSGEEAGLQPSKDEGVLKEISITHHVKAGSEKADPSHFELLKVLGQGSFGKVFLVRKVTRPDSGHLYAMKVLKKATLKVRDRVRTKMERDILADVNHPFVVKLHYAFQTEGKLYLILDFLRGGDLFTRLSKEVMFTEEDVKFYLAELALGLDHLHSLGIIYRDLKPENILLDEEGHIKLTDFGLSKEAIDHEKKAYSFCGTVEYMAPEVVNRQGHSHSADWWSYGVLMFEMLTGSLPFQGKDRKETMTLILKAKLGMPQFLSTEAQSLLRALFKRNPANRLGSGPDGAEEIKRHVFYSTIDWNKLYRREIKPPFKPAVAQPDDTFYFDTEFTSRTPKDSPGIPPSAGAHQLFRGFSFVATGLMEDDGKPRAPQAPLHSVVQQLHGKNLVFSDGYVVKETIGVGSYSECKRCVHKATNMEYAVKVIDKSKRDPSEEIEILLRYGQHPNIITLKDVYDDGKHVYLVTELMRGGELLDKILRQKFFSEREASFVLHTIGKTVEYLHSQGVVHRDLKPSNILYVDESGNPECLRICDFGFAKQLRAENGLLMTPCYTANFVAPEVLKRQGYDEGCDIWSLGILLYTMLAGYTPFANGPSDTPEEILTRIGSGKFTLSGGNWNTVSETAKDLVSKMLHVDPHQRLTAKQVLQHPWVTQKDKLPQSQLSHQDLQLVKGAMAATYSALNSSKPTPQLKPIESSILAQRRVRKLPSTT
modifications: left off: SmBiT, N-terminal, kept
Turning to B3, the “steady-state luminescence” value in the experiment with PARD3B, in the experiment with ARHGEF12, in the experiment on SYNJ2BP, with MAGI1 and with GOPC was “significantly reduced the luminescent signal” in each case. For the same molecule, in the experiment with RhoA, the “serum-stimulated RhoA activity” value is reported as “only minor increment”.
